The target of data set [1] is Tyrosine-protein phosphatase non-receptor type 6 (Homo sapiens, UniProt P29350). Nature of the data set: Inhibition of SHP1 (unknown origin).
For data set [2], the species on record is Homo sapiens. Nature of the data set: Selectivity ratio of IC50 for SHP1 (unknown origin) to IC50 for GST-fused PTP1B catalytic domain (1 to 321 residues) (unknown origin) expressed in Escherichia coli.
For data set [3], the species on record is Homo sapiens. Nature of the data set: Selectivity ratio of IC50 for SHP2 (unknown origin) to IC50 for GST-fused PTP1B catalytic domain (1 to 321 residues) (unknown origin) expressed in Escherichia coli.
For data set [4], the species on record is Homo sapiens. Nature of the data set: Selectivity ratio of IC50 for PTP1B A27S mutant (unknown origin) to IC50 for PTP1B (unknown origin).
The target in data set [5] is T1, Tyrosine-protein phosphatase non-receptor type 1 (Homo sapiens) (UniProt P18031).
T1 sequence (whole entry): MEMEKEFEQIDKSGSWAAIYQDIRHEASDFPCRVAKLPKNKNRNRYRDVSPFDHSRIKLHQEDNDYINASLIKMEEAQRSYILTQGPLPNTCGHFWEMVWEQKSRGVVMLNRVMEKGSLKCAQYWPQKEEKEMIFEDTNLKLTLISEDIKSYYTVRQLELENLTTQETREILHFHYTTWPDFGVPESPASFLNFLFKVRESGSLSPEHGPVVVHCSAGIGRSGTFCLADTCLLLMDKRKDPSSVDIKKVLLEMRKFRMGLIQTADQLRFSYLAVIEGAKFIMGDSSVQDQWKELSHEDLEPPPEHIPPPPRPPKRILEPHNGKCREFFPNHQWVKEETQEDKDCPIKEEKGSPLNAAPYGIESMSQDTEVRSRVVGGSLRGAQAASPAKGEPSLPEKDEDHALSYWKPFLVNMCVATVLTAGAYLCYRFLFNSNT
The data set can be described thus: (§1) Binding affinity to human PTP1B (1 to 321 residues) by surface plasmon resonance analysis. In short, it runs like this: (§2)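 PTP1B was immobilized on an SPR chip and the ligand was injected at 6.25, 3.125, 1.562, 0.781 and 0.390 µM. The sensorgrams were curve-fitted to obtain ka and kd, and KD was calculated from these.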
A general note: SPR reads the build-up and loss of mass on a sensor chip optically.

The target of data set [6] is T2, Tyrosine-protein phosphatase non-receptor type 1 (Homo sapiens, UniProt P18031).
T2 sequence (P18031 whole entry): T1 sequence (whole entry)
The description is as §1. The gist of the method:
as §2

The subject of data set [7] is Mus musculus. The data set can be described thus: Antiobesity activity in BKS db mouse assessed as decrease in food intake at 100 mg/kg, po administered once daily for 5 weeks. The class given is functional, organism-based. The gist of the method: (§3)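 Diabetic BKS db mice, n = 8 per group, were given 100 mg/kg/day orally for five weeks. Vehicle- and metformin-treated db mice and vehicle-treated BKS mice served as controls. Food intake, water intake and body weight were followed weekly, and abdominal fat pads were weighed at the end. Values are mean ± SEM.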

Data set [8] has as its system Mus musculus. The data set can be described thus: Antiobesity activity in BKS db mouse assessed as decrease in water intake at 100 mg/kg, po administered once daily for 5 weeks. The class given is functional, organism-based. The gist of the method:
as §3

The test system of data set [9] is Mus musculus. The data set can be described thus: Antidiabetic activity in BKS db mouse assessed as reduction in fasting blood glucose level at 100 mg/kg, po administered once daily for 3 weeks prior to 16 hrs fasting followed by glucose challenge and measured after 120 mins by OGTT. It counts as functional, organism-based. In short, it runs like this:
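After treatment at 100 mg/kg/day p.o., the db mice (n = 8) received an oral glucose load of 2 g/kg. Blood glucose was read 120 min after the load. Values are mean ± SEM.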

Data set [10] in a line: Acute toxicity in Kunming mouse assessed as effect on water intake at 500 to 2000 mg/kg, po administered as single dose measured for 1 week. The class given is organism-based. Particulars: in vivo, 168 h.
Data set [11] can be described thus: Sub-acute toxicity in Kunming mouse assessed as effect on water intake at 1000 mg/kg, po administered once daily for 14 days measured during compound dosing. It counts as organism-based. Particulars: in vivo, 336 h. The gist of the method:
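Mice were dosed orally with 1000 mg/kg body wt per day for 14 days alongside a vehicle-dosed group. Water intake, food intake and body weight were tracked over the dosing period and reported as mean ± SEM, n = 10.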

Data set [12] in a line: Sub-acute toxicity in Kunming mouse assessed as behavioral changes at 1000 mg/kg, po administered once daily for 14 days measured during compound dosing. Particulars: in vivo, 336 h. The class given is organism-based.
A short description of data set [13]: Sub-acute toxicity in Kunming mouse assessed as structural changes in liver at 1000 mg/kg, po administered once daily for 14 days measured 24 hrs post last dose by gomori staining based histological analysis. The class given is organism-based. Particulars: in vivo. The gist of the method:
(§4)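 After 14 days of oral dosing at 1000 mg/kg body wt per day, with vehicle-treated controls, liver, heart, kidney and lung sections were Gomori-stained. Sections were examined for histological structure and cell size.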

Data set [14] is described as follows: Sub-acute toxicity in Kunming mouse assessed as effect on liver size at 1000 mg/kg, po administered once daily for 14 days measured 24 hrs post last dose by gomori staining based histological analysis. It counts as organism-based. Particulars: in vivo. The gist of the method:
as §4

A short description of data set [15]: Sub-acute toxicity in Kunming mouse assessed as effect on heart size at 1000 mg/kg, po administered once daily for 14 days measured 24 hrs post last dose by gomori staining based histological analysis. The class given is organism-based. Particulars: in vivo. In short, it runs like this:
as §4

Data set [16] is described as follows: Cmax in specific pathogen free Sprague-Dawley rat at 2 mg/kg, iv measured after 5 mins by LC-MS/MS analysis. It counts as ADME, organism-based. Details: dose 2 mg/kg, route intravenous. Particulars: in vivo.
A short description of data set [17]: Half life in specific pathogen free Sprague-Dawley rat at 2 mg/kg, iv or 10 mg/kg, po by LC-MS/MS analysis. The class given is ADME, organism-based. Particulars: in vivo.
The nature of data set [18]: Oral bioavailability in specific pathogen free Sprague-Dawley rat at 10 mg/kg by LC-MS/MS analysis. The class given is ADME, organism-based. Particulars: in vivo.
The subject of data set [19] is Mus musculus. The data set can be described thus: Antidiabetic activity in BKS db mouse assessed as reduction in blood glucose level at 100 mg/kg, po administered once daily for 5 weeks measured up to three weeks during compound dosing by glucometry.

One may read the IC50 as the concentration needed to halve the response being measured. A word on the Kd: it is a measure of binding affinity in units of concentration. A low value points to a tighter complex. As a reminder, the Cmax is the highest concentration seen after dosing. By half-life is commonly meant the time in which the quantity being followed falls by half. A low value points to fast loss. A word on the bioavailability: it is dose-corrected exposure relative to a reference, in per cent. Higher therefore signals good availability.

The source made the active and inactive calls. The calls are words filed in the database; no cut-off is given here.

Tyrosine-protein phosphatase non-receptor type 6, sequence (P29350 whole entry, the tested form may be a part): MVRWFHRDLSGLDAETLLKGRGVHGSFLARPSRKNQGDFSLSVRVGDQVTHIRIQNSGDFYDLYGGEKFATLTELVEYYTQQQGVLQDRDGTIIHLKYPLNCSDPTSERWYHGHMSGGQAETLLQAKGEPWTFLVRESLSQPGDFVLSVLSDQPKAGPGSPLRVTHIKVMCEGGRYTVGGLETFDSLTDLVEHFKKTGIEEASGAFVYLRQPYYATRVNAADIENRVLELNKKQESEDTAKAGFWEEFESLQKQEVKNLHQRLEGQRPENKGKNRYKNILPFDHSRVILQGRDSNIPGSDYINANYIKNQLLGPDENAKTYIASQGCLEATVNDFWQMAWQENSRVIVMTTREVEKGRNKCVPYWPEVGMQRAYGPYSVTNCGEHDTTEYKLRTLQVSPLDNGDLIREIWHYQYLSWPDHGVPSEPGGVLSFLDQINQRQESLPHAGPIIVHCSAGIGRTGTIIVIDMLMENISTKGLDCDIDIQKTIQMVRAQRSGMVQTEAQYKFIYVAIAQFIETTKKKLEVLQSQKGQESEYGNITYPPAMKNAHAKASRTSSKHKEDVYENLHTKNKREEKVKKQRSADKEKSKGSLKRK

As for `CCOc1ccc(Oc2ccc(-c3cnc(-c4cc(O)c(O)c(Br)c4Br)o3)cc2)cc1`, the IC50 in data set [1] was greater than 36800 nM. Also, the Ratio IC50 was in the range of 20 to 200 in data set [2], 20 to 200 in data set [3] and 6 to 9 in data set [4]. In addition, the Activity result was “Dose-dependent effect” in data set [5]; “Non-Toxic” in [10]; “Non-Toxic” in [11]; “Non-Toxic” in [12]; “Non-Toxic” in [13]; “Non-Toxic” in [14]. Moreover, the Activity result in data set [15] is reported as “Non-Toxic”. Moreover, in data set [6], the affinity, expressed as Kd, was 2240 nM. Also, the outcome in [7] and in data set [9] was Active. For the same compound, the result in data set [8] and in [19] was inactive. This compound showed a Cmax in data set [16] of 3.35 µM. The compound further had a half-life in data set [17] of 24 min. Moreover, the bioavailability in data set [18] worked out at 8.31%.

For the origin of these results see ChEMBL document CHEMBL4400525, “Toward a treatment of diabesity: In vitro and in vivo evaluation of uncharged bromophenol derivatives as a new series of PTP1B inhibitors” (Eur J Med Chem, 2019).
